Reference: ChEMBL document CHEMBL4265950, “Discovery of furyl/thienyl β-carboline derivatives as potent and selective PDE5 inhibitors with excellent vasorelaxant effect” (Eur J Med Chem, 2018)

Key:
[1] = molecular target: T1, cGMP-specific 3',5'-cyclic phosphodiesterase (Homo sapiens, UniProt O76074); assay: Inhibition of PDE5 (unknown origin)
[2] = molecular target: T1, cGMP-specific 3',5'-cyclic phosphodiesterase; assay: Inhibition of full length recombinant human N-terminal GST-tagged PDE5A1 expressed in baculovirus infected sf9 cells using FAM-cyclic-3',5-GMP as substrate after 1 hr by fluorescence polarization assay
[3] = molecular target: T1, cGMP-specific 3',5'-cyclic phosphodiesterase; assay: Inhibition of full length recombinant human N-terminal GST-tagged PDE5A1 expressed in baculovirus infected sf9 cells at 100 nM using FAM-cyclic-3',5-GMP as substrate after 1 hr by fluorescence polarization assay relative to control
Method in brief: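 Single-point test at 100 nM, reported as percent inhibition. Human PDE5 at 15 ng/mL with 100 nM FAM-cGMP in MOPS pH 7.5 buffer (MgCl2, EDTA, BSA, DTT), 1% DMSO final, 60 min at 25 °C. Binding agent added for 1 h, then fluorescence polarization read at […] nm.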

[4] = Stability of the compound in PDE5 enzyme assay condition at 100 uM by HPLC analysis; format: ADME
[5] = molecular target: Dual specificity calcium/calmodulin-dependent 3',5'-cyclic nucleotide phosphodiesterase 1A (Homo sapiens, UniProt P54750); assay: Inhibition of full length recombinant human N-terminal GST-tagged PDE1A expressed in baculovirus infected sf9 cells using FAM-cyclic-3',5-AMP as substrate after 1 hr by fluorescence polarization assay
Method in brief: (§1)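 Fluorescence polarization assay run at 25 °C for 60 min in 40 mM MOPS pH 7.5, 0.5 mM EDTA, 15 mM MgCl2, 0.15 mg/mL BSA, 1 mM DTT, 0.05% ProClin 200. Contained 15 ng/mL PDE isoform and 100 nM FAM-cGMP or FAM-cAMP according to isoform, with 1% DMSO final. Binding agent added for 1 h at 25 °C; read at […] nm. IC50 from normalized nonlinear dose-response fit.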

[6] = molecular target: cGMP-specific 3',5'-cyclic phosphodiesterase (Rattus norvegicus, UniProt O54735); assay: (§2) Inhibition of PDE5 in Wistar rat mesentric arteries assessed as inhibition of phenylephrine-induced contraction by measuring increase in acetylcholine-induced vasorelaxation by pressure myographic method
Method in brief: (§3)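 Third-order rat mesenteric arteries (110–150 µm), 3–4 mm unbranched segments, cannulated in PSS (pH 7.4, 95% O2/5% CO2). Equilibrated 35 min while pressure was stepped 10→60 mmHg. Checked with 120 mM KCl and acetylcholine, then constricted with 20 µM phenylephrine (norepinephrine in text) and given compounds cumulatively. Ca²⁺-free PSS set maximal dilation. Outer diameter recorded as % relaxation; EC50 from normalized nonlinear fit.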

[7] = molecular target: cGMP-specific 3',5'-cyclic phosphodiesterase (Rattus norvegicus) (UniProt O54735); assay: as §2; method in brief: as §3
[8] = molecular target: Cone cGMP-specific 3',5'-cyclic phosphodiesterase subunit alpha' (Homo sapiens, UniProt P51160); assay: Inhibition of full length recombinant human N-terminal GST-tagged PDE6C expressed in baculovirus infected sf9 cells using […] as substrate after 1 hr by fluorescence polarization assay
Homo sapiens [9] = organism: Homo sapiens; assay: Selectivity index, ratio of IC50 for inhibition of full length recombinant human N-terminal GST-tagged PDE11A4 expressed in baculovirus infected sf9 cells to IC50 for inhibition of full length recombinant human N-terminal GST-tagged PDE5A1 expressed in baculovirus infected sf9 cells
[10] = molecular target: cGMP-inhibited 3',5'-cyclic phosphodiesterase 3B (Homo sapiens, UniProt Q13370); assay: Inhibition of recombinant human N-terminal GST-tagged PDE3B (592 to end residues) expressed in baculovirus infected sf9 cells using FAM-cyclic-3',5-AMP as substrate after 1 hr by fluorescence polarization assay; method in brief: as §1
[11] = molecular target: Dual 3',5'-cyclic-AMP and -GMP phosphodiesterase 11A (Homo sapiens, UniProt Q9HCR9); assay: Inhibition of full length recombinant human N-terminal GST-tagged PDE11A4 expressed in baculovirus infected sf9 cells using FAM-cyclic-3',5-AMP as substrate after 1 hr by fluorescence polarization assay
[12] = molecular target: cGMP-dependent 3',5'-cyclic phosphodiesterase (Homo sapiens, UniProt O00408); assay: Inhibition of recombinant human N-terminal FLAG-tagged PDE2A (2 to 941 residues) expressed in baculovirus infected sf9 cells using FAM-cyclic-3',5-AMP as substrate after 1 hr by fluorescence polarization assay; method in brief: as §1
[13] = molecular target: 3',5'-cyclic-AMP phosphodiesterase 4A (Homo sapiens, UniProt P27815); assay: Inhibition of full length recombinant human N-terminal GST-tagged PDE4A1A expressed in baculovirus infected sf9 cells using FAM-cyclic-3',5-AMP as substrate after 1 hr by fluorescence polarization assay
Homo sapiens [14] = organism: Homo sapiens; assay: Selectivity index, ratio of IC50 for inhibition of full length recombinant human N-terminal GST-tagged PDE6C expressed in baculovirus infected sf9 cells to IC50 for inhibition of full length recombinant human N-terminal GST-tagged PDE5A1 expressed in baculovirus infected sf9 cells

Chain of cGMP-inhibited 3',5'-cyclic phosphodiesterase 3B (Q13370 whole entry): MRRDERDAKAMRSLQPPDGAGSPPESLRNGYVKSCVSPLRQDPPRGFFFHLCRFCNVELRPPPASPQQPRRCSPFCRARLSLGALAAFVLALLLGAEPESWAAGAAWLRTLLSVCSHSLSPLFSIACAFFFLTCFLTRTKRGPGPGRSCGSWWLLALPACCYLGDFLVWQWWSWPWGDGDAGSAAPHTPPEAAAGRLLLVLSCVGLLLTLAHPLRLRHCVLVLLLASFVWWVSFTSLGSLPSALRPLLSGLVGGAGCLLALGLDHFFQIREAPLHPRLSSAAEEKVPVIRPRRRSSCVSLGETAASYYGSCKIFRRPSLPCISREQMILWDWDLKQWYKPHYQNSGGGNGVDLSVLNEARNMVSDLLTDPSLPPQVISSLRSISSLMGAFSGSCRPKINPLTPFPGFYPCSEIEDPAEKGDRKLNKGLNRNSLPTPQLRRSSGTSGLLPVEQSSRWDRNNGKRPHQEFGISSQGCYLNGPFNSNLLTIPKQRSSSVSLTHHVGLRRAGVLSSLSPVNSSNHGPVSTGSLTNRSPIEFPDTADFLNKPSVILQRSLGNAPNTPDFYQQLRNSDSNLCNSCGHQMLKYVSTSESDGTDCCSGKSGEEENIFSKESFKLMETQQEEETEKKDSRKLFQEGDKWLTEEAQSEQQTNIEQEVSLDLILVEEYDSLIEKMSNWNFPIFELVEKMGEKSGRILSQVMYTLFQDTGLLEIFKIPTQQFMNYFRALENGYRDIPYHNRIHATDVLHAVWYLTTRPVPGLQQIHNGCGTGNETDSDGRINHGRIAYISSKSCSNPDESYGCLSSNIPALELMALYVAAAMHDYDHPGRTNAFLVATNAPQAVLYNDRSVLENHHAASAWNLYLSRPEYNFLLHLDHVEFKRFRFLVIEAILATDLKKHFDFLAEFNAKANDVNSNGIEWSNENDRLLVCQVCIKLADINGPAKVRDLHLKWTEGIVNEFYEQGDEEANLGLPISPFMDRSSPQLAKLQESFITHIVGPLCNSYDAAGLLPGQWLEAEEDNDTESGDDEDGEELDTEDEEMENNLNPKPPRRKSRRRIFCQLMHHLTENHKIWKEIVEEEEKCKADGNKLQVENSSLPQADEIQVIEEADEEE
Chain of Dual 3',5'-cyclic-AMP and -GMP phosphodiesterase 11A (Q9HCR9 whole entry, the tested form may be a part): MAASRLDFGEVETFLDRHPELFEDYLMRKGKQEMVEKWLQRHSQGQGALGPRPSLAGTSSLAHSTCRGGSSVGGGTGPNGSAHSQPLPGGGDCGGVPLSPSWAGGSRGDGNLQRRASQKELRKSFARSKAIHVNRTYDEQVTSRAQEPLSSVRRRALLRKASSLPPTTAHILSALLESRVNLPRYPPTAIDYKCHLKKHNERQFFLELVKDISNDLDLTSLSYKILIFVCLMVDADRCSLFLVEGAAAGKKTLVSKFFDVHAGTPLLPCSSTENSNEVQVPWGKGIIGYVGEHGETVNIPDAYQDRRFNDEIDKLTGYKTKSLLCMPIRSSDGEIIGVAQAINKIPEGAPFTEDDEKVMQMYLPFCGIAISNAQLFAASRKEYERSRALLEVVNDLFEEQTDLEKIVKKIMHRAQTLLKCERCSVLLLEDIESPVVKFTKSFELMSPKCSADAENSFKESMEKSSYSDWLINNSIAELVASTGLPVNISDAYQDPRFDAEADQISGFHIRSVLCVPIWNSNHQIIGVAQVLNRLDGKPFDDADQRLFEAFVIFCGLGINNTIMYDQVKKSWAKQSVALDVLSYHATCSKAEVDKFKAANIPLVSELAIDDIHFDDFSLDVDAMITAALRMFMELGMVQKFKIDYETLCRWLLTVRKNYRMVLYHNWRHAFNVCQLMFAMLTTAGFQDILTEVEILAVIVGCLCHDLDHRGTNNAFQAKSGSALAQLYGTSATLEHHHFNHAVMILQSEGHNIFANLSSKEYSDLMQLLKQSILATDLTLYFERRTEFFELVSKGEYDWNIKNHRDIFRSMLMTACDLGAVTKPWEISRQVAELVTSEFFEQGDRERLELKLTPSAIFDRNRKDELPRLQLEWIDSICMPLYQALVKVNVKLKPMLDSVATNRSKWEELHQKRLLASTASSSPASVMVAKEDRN
Chain of Cone cGMP-specific 3',5'-cyclic phosphodiesterase subunit alpha' (P51160 whole entry): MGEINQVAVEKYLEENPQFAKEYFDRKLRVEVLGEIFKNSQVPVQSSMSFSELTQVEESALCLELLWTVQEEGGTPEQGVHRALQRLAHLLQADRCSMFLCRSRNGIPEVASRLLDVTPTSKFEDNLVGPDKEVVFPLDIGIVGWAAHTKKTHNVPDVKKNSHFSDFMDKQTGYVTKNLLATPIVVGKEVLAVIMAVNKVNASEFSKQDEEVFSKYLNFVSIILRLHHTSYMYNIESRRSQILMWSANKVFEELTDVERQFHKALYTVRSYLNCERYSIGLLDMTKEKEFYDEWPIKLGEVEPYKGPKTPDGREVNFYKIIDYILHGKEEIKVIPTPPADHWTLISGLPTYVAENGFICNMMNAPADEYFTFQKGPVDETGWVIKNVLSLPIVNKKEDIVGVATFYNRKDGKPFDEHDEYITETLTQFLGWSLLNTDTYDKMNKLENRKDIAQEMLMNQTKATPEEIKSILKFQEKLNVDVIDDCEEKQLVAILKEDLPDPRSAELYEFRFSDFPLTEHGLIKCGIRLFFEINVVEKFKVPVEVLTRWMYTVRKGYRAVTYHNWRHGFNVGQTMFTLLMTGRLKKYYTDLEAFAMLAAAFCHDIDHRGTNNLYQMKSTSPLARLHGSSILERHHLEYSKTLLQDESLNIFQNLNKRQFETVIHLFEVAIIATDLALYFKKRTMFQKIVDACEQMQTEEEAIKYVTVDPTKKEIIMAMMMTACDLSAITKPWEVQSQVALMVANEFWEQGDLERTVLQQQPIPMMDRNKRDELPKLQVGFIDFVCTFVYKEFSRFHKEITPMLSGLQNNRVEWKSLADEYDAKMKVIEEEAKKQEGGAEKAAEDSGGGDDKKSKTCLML
Chain of cGMP-dependent 3',5'-cyclic phosphodiesterase (O00408 whole entry, the tested form may be a part): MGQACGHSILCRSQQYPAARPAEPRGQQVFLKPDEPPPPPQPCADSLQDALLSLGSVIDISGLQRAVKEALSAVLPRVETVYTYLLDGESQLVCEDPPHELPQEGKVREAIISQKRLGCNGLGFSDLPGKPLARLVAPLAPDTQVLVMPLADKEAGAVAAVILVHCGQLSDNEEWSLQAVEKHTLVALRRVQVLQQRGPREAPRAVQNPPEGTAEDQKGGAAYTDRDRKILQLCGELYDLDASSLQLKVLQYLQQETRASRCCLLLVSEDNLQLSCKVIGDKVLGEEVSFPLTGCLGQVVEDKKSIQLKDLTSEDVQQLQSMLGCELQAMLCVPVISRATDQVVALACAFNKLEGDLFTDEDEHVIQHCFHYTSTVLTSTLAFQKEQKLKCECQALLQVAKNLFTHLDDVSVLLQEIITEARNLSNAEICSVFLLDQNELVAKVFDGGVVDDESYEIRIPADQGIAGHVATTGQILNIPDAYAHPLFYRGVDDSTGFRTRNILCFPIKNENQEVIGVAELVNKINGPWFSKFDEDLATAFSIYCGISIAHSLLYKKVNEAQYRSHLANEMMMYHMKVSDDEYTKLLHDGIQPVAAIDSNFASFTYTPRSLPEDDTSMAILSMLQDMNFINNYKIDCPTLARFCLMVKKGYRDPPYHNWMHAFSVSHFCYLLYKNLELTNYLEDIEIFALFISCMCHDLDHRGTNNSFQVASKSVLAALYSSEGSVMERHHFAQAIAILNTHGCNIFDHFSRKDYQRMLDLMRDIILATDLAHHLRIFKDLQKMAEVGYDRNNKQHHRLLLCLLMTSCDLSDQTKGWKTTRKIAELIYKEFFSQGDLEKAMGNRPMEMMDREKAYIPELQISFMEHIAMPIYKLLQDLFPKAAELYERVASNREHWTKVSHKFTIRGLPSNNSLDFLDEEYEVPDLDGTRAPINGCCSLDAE
Chain of Dual specificity calcium/calmodulin-dependent 3',5'-cyclic nucleotide phosphodiesterase 1A (P54750 whole entry, canonical isoform): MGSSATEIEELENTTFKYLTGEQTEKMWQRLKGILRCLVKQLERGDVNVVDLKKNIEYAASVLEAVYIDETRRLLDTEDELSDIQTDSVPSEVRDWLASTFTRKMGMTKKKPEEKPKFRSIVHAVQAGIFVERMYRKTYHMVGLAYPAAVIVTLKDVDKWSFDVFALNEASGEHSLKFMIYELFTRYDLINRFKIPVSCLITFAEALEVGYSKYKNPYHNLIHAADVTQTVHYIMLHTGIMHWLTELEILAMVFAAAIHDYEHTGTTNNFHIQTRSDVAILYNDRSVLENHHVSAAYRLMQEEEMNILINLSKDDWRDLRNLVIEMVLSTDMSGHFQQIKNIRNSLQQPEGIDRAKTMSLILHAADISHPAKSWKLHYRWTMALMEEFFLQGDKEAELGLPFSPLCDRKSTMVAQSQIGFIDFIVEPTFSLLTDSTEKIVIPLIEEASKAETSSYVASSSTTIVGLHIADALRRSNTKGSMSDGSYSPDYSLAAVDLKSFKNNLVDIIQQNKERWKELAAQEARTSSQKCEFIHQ

IC50 [1]	IC50 [2]	inhibition [3]	Stability [4]	IC50 [5]	EC50 [6]	percent relaxation [7]	IC50 [8]	IC50 [10]	IC50 [11]	IC50 [12]	IC50 [13]	Ki [1]	SMILES	Ratio IC50 (Homo sapiens [9])	Ratio IC50 (Homo sapiens [14])
0.19 µM	–	–	–	–	–	–	–	–	–	–	–	–	c1ccc(CNc2ncnc3sc4c(c23)CCCCC4)cc1	–	–
–	0.227 µM	47.8%	Stable	–	–	–	–	–	–	–	–	–	CCNC(=O)c1cc2c([nH]c3ccccc32)c(-c2ccc(CC)s2)n1	–	–
–	0.00702 µM	91.4%	–	> 20 µM	0.103 µM	Dose-dependent effect	> 1 µM	> 20 µM	0.169 µM	> 20 µM	> 10 µM	–	CCc1ccc([C@@H]2c3[nH]c4ccccc4c3C[C@@H]3C(=O)N(CC)C(=O)N23)s1	24	> 142
–	0.0072 µM	99.2%	–	> 20 µM	0.055 µM	Dose-dependent effect	0.136 µM	> 20 µM	0.219 µM	> 20 µM	> 10 µM	–	CN1CC(=O)N2[C@H](c3ccc(Br)s3)c3[nH]c4ccccc4c3C[C@@H]2C1=O	30	19
–	0.0105 µM	85.4%	–	> 20 µM	0.191 µM	Dose-dependent effect	0.062 µM	> 20 µM	0.004 µM	> 20 µM	> 10 µM	–	CCN1C(=O)[C@@H]2Cc3c([nH]c4ccccc34)[C@@H](c3ccc(C)o3)N2C1=O	0.4	6
–	–	46.1%	Stable	–	–	–	–	–	–	–	–	–	CCNC(=O)N1[C@H](c2ccc(CC)o2)c2[nH]c3ccccc3c2C[C@@H]1C(=O)OC	–	–
–	0.0525 µM	73.3%	Stable	–	–	–	0.288 µM	–	0.634 µM	–	–	–	CCc1ccc(C2c3[nH]c4ccccc4c3C(=O)CN2c2ncc(-c3ccc(OC)c(OC)c3)cn2)o1 (centres undefined)	12	5
0.24 µM	–	–	–	–	–	–	–	–	–	–	–	–	CC(C)(C)Oc1ccc(Cc2[nH]c(-c3ccco3)c3c(=O)c4ccccc4oc23)cc1	–	–
–	0.00524 µM	94.1%	Stable	> 20 µM	0.058 µM	Dose-dependent effect	0.056 µM	> 20 µM	> 1 µM	> 20 µM	> 10 µM	–	CCc1ccc([C@@H]2c3[nH]c4ccccc4c3C[C@H]3C(=O)N(CC)C(=O)N23)s1	> 190	11
0.17 µM	–	–	–	–	–	–	–	–	–	–	–	–	CCCCCN1C(=O)[C@@H]2Cc3c([nH]c4ccccc34)[C@@H](c3ccc(Br)s3)N2C1=O	–	–
–	–	25.2%	Stable	–	–	–	–	–	–	–	–	–	CCc1ccc(C(=O)c2[nH]c3ccccc3c2CCNc2ccc(-c3ccccn3)cn2)s1	–	–
–	0.00844 µM	85.8%	–	> 20 µM	0.225 µM	Dose-dependent effect	> 1 µM	> 20 µM	0.099 µM	> 20 µM	> 10 µM	–	CCc1ccc([C@@H]2c3[nH]c4ccccc4c3C[C@@H]3C(=O)N(CC)C(=O)N23)o1	12	> 118
–	–	–	–	–	–	–	–	–	–	–	–	0.005 µM	COc1ccc(CN=c2[nH]c(N3CCC[C@H]3CO)ncc2C(=O)NCc2ncccn2)cc1Cl	–	–
0.16 µM	–	–	–	–	–	–	–	–	–	–	–	–	CCN1C(=O)[C@@H]2Cc3c([nH]c4ccccc34)[C@@H](c3ccc(Br)s3)N2C1=O	–	–
–	0.00868 µM	96%	–	> 20 µM	0.071 µM	Dose-dependent effect	> 1 µM	> 20 µM	0.173 µM	> 20 µM	> 10 µM	–	Cc1ccc([C@@H]2c3[nH]c4ccccc4c3C[C@@H]3C(=O)N(C)CC(=O)N23)s1	20	> 115
–	–	–	–	–	–	–	–	–	–	–	–	0.008 µM	COc1ccc(-c2cnc(N3CC(=O)c4c([nH]c5ccccc45)C3c3ccc4c(c3)OCO4)nc2)cc1OC (racemic)	–	–
0.086 µM	–	–	–	–	–	–	–	–	–	–	–	–	CCc1ccc(C2c3[nH]c4ccccc4c3CCN2c2ccc(-c3ccccn3)cn2)s1 (centres undefined)	–	–
